The values below come from publication PMC3548047 (Nature, 2013).

Where a SMILES comes first, the peptide text is derived from it. The star is where a group is joined. Myristoyl = CCCCCCCCCCCCCC(=O)*

Series [1] has as its target T1, PKMζ (Rattus norvegicus, UniProt P09217).
T1 sequence (P09217 1-409 isoform P09217-2): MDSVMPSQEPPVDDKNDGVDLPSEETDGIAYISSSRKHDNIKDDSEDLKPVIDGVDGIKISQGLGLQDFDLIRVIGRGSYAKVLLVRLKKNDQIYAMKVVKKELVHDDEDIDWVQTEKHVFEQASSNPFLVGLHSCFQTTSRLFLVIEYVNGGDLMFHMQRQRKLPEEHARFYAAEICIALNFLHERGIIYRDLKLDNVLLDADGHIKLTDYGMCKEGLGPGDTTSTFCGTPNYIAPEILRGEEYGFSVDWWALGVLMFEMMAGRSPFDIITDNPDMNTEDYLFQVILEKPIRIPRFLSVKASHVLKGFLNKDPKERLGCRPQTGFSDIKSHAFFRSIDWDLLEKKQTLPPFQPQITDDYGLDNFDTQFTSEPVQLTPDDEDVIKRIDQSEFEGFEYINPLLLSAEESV
Kind of series: LANCE TR-FRET in vitro kinase assay, purified PKMζ. Format: biochemical. On the technique in general: TR-FRET usually uses a lanthanide donor and a delayed reading to cut background.

The target in series [2] is T2, PKCι (Rattus norvegicus, UniProt F1M7Y5).
T2 sequence (F1M7Y5 1-596): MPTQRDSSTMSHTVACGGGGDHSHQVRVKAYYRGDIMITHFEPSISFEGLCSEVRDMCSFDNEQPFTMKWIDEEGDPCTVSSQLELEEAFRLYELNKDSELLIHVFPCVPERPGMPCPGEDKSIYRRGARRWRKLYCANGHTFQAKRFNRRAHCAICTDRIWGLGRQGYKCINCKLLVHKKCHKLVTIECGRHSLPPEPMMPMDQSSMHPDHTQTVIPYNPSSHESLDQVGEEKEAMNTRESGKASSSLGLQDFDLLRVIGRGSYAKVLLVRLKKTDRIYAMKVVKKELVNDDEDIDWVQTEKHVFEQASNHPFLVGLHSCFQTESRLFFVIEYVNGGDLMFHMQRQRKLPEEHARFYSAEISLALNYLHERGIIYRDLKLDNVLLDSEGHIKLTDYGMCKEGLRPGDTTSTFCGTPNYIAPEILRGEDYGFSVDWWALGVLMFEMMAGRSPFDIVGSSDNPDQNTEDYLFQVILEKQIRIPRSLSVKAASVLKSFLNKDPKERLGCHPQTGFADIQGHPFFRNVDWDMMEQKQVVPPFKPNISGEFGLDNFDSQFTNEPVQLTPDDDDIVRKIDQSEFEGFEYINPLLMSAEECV
Kind of series: LANCE TR-FRET in vitro kinase assay, purified PKCι. The class given is biochemical.

For series [3], the target named is T3, PKCζ (Rattus norvegicus, UniProt P09217).
T3 sequence (P09217 1-592): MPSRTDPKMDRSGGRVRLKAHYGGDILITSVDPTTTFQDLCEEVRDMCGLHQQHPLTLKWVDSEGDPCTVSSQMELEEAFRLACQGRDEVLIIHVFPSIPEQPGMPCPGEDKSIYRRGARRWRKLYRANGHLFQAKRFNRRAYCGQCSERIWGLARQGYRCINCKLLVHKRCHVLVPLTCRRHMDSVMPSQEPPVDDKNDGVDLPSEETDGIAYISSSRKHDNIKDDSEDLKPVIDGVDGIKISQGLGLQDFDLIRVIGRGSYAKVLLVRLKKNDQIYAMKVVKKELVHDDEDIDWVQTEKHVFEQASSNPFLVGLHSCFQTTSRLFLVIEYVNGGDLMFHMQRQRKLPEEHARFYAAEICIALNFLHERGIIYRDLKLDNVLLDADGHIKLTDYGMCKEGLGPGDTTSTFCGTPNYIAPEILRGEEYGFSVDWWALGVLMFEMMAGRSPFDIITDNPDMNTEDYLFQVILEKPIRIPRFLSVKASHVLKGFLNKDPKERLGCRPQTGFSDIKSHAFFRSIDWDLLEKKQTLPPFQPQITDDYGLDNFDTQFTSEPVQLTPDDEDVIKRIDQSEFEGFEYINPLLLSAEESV
Put plainly: LANCE TR-FRET in vitro kinase assay, purified PKCζ. Format: biochemical.

Series [4] concerns Prkcz−/− mice (cocaine reward memory). The class given is in vivo. Particulars: ZIP 10 nmol/µl, 1 µl per side into NAc. Summed up:
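Two-chamber CPP with 20-min conditioning sessions; saline or cocaine 10 mg/kg i.p., counterbalanced. Bilateral cannulae placed in the NAc (1.40 mm anterior, ±1.0 mm lateral, −3.8 mm ventral) under ketamine/xylazine, with one week of recovery. ZIP at 10 mM in 0.9% saline, or saline, via injectors 0.7 mm past the guides, left 1 min. Index: cocaine-side time on test minus preconditioning time. Mice with placements outside the NAc (Nissl) and Grubbs outliers excluded.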

Series [5] has as its system object location memory in rats. The conditions noted are these: ZIP bilaterally into the hippocampus; cited from earlier work.
Series [6] relates to cocaine reward memory in rats. The conditions noted are these: ZIP injection into the NAc; cited from earlier work.
In series [7] the test system is fear memory in rats. The conditions noted are these: ZIP administration into the amygdala; cited from earlier work.
The test system of series [8] is Prkcz−/− mice (drug reward memory). Put plainly: Cocaine conditioned place preference, non-cannulated Prkcz−/− mice. The conditions noted are these: cocaine 10 mg/kg i.p.; male mice; t=0.153, P=0.88. The class given is in vivo.

What is called Ki is the equilibrium dissociation constant of an inhibitor or competing ligand from its target. A higher Ki goes with lower affinity. Consider `COc1ccc2c(c[n+](C)c3c4cc5c(cc4ccc23)OCO5)c1OC` [Chelerythrine, chelerythrine], for which the Ki in series [1] stood at 76 µM. In addition, the “inhibition of PKMζ with DTT, in words” value in series [1] (1 mM DTT included) is on record as “lost all inhibitory activity”. In addition, in series [1] (1 mM DTT present), the “appearance in the presence of DTT” value is “changed color”. Further, the “inhibition of PKMζ without DTT, in words” value in series [1] (assayed without dithiothreitol (DTT)) is “weak inhibitor of PKMζ”.
As for `CCCCCCCCCCCCCC(=O)N[C@@H](CCCNC(=N)N)C(=O)N[C@@H](CC(C)C)C(=O)N[C@@H](Cc1ccc(O)cc1)C(=O)N[C@@H](CCCNC(=N)N)C(=O)N[C@@H](CCCCN)C(=O)N[C@@H](CCCNC(=N)N)C(=O)N[C@H](C(=O)N[C@@H](Cc1c[nH]c2ccccc12)C(=O)N[C@@H](CCCNC(=N)N)C(=O)N[C@@H](CO)C(=O)N[C@@H](C)C(=O)NCC(=O)N[C@@H](CCCNC(=N)N)C(=O)O)[C@@H](C)CC` [Scrambled ZIP] (Myristoyl-RLYRKRIWRSAGR-OH; N-terminus and C-terminus assumed), the Ki in series [1] was determined as 15.4 µM; in series [2] it was 4.92 µM; in series [3], 5.51 µM. Further, the “inhibition of PKMζ, PKCι and PKCζ compared (Ki), in words” value in series [1] (in vitro kinase assay, PKMζ) was “inhibited PKMζ, PKCι and PKCζ with similar Ki values”.
Take `CCCCCCCCCCCCCC(=O)N[C@@H](CO)C(=O)N[C@H](C(=O)N[C@@H](Cc1ccc(O)cc1)C(=O)N[C@@H](CCCNC(=N)N)C(=O)N[C@@H](CCCNC(=N)N)C(=O)NCC(=O)N[C@@H](C)C(=O)N[C@@H](CCCNC(=N)N)C(=O)N[C@@H](CCCNC(=N)N)C(=O)N[C@@H](Cc1c[nH]c2ccccc12)C(=O)N[C@@H](CCCNC(=N)N)C(=O)N[C@@H](CCCCN)C(=O)N[C@@H](CC(C)C)C(=O)O)[C@@H](C)CC` [ZIP, myristoylated zeta inhibitory peptide] (Myristoyl-SIYRRGARRWRKL-OH; C-terminus assumed): the Ki in series [1] was determined as 2.11 µM; in series [2], 1.43 µM; in series [3], 1.7 µM. For the same compound, the “difference in Ki values between ZIP and scrambled ZIP” value in series [1] (PKMζ, in vitro kinase assay) was 7.3 -fold. Also, the “inhibition of PKMζ, PKCι and PKCζ compared (Ki), in words” value in series [1] (in vitro kinase assay, PKMζ) is “inhibited PKMζ, PKCι and PKCζ with similar Ki values”. Further, the “t statistic for ZIP versus saline, cocaine CPP” value in series [4] turned out to be 2.258. Also, in series [5], the “object location memory performance, in words” value is on record as “impaired”. The “cocaine reward memory, in words” value in series [6] is recorded as “can erase cocaine reward memory”. Besides, in series [7], the “performance in cued fear conditioning, in words” value is “impaired”.
Consider `COC(=O)[C@H]1[C@@H](OC(=O)c2ccccc2)C[C@@H]2CC[C@H]1N2C` [cocaine], for which, in series [8], the “cocaine CPP index, Prkcz−/− versus wild-type, in words” value is “no genotype difference in the cocaine CPP index”.
